# Assay results pooled from the literature.
# Target: MAP kinase-interacting serine/threonine-protein kinase 2 (MKNK2, Homo sapiens, UniProt Q9HBH9)
Structure (SMILES),effect on,action,technique,concentration,measurement,value
COc1ncccc1-c1cnn2ccc(N3CCN(C(=O)OC(C)C)CC3)nc12,binding,,competition with immobilised ligand,1 µM,remaining binding,100%
N#CC1(c2ccccn2)CCN(Cc2cc(C(=O)O)c(=O)n3ccccc23)CC1,cell-free assay,,competition with immobilised ligand,1 µM,remaining binding,85%
CC(C)(C)c1cc(C=C(C#N)C#N)cc(Br)c1O,enzyme activity,inhibitor,,0.5 µM,remaining activity,100%
C#Cc1n[nH]c2c(-c3cn([C@@H](C)c4ccccc4)c(=O)[nH]c3=O)cc(F)cc12,enzyme activity,inhibitor,,0.1 µM,inhibition,-7.9%
Cc1nn(C)cc1-c1nc2c(N3CCN(Cc4ccc(Cl)cc4)CC3)c(Cl)cnc2[nH]1,binding,,competition with immobilised ligand,1 µM,remaining binding,46%
Nc1ncc(-c2nc(N3CCOCC3)nc(N3CCOCC3)n2)c(C(F)F)n1,binding,,competition with immobilised ligand,10 µM,remaining binding,56%
C#Cc1n[nH]c2c(-c3cn(C(C)c4ccccn4)c(=O)[nH]c3=O)cc(F)cc12 (stereo not shown),enzyme activity,inhibitor,,1 µM,inhibition,9.9%
Cn1cncc1[C@](O)(COc1ccc(C#N)cc1-c1ccc(OC(F)(F)F)cc1)c1ccc(C#N)cc1,cell-free assay,,competition with immobilised ligand,1 µM,remaining binding,85%
O=c1[nH]c2ccccc2n1C1CCN(Cc2ccc(-c3[nH]c4cc5ncnc5cc4nc3-c3ccccc3)cc2)CC1,cell-free assay,,,0.5 µM,remaining signal,98.7%
COc1cc(Nc2ncc(F)c(Nc3ccc4c(n3)NC(=O)C(C)(C)O4)n2)cc(OC)c1OC,binding,,competition with immobilised ligand,10 µM,inhibition,100%
